Screening results as filed in PubChem BioAssay.
Avidin bead fluor: compound fluoresces at 488/530 nm on avidin beads. compound fluorescence 488/530 nm, flow cytometry; stronger effect = higher value. fluorescence (KMESF) at 10 µM. 220,000 compounds, 0.38% hits. AID 1775; in the data active means fluorescence above about 47
GSH fluor: compound fluoresces at 488/530 nm on GSH beads. fluorescence (KMESF) at 10 µM. 190,000 compounds, 0.25% hits. AID 1776. GSH beads flow cytometry, compound fluorescence 488/530 nm; stronger effect = higher value; in the data active means fluorescence above about 89;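 further: glutathione beads carrying GST-tagged Bcl family fusion proteins plus one bare bead set; values are compound well signal with DMSO vehicle wells as background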
ABCB1 inh: inhibitors of human ABCB1 transporter, ABCG2 counter-screen. inhibition, % at 6.6 µM. P08183. 190,000 compounds, 0.067% hits. CCRF-Adr cells, JC-1 efflux, flow cytometry. AID 1326; in the data active means inhibition above about 40%;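 further: 0% = vehicle and 100% = reference inhibitor; higher value means more JC-1 retained so stronger ABCB1 efflux block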
L major viab: Leishmania major promastigote growth inhibition | Leishmania major promastigotes, resazurin fluorescence viability | inhibition, % at 10 µM | 200,000 compounds, 9% hits | AID 1063;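 further: promastigotes grown with compound for 44 hours at 28 °C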
PKD1 kinase inh: blocks activity of human protein kinase D1 | Q15139 | PKD1 kinase fluorescence polarization assay | inhibition, % (no concentration beside the values) | 200,000 compounds, 0.056% hits | AID 797
ABCG2 inh: blocks JC-1 efflux by human ABCG2 transporter; Q9UNQ0; IgMXP3 cells, flow cytometry; inhibition, % at 6.6 µM; 190,000 compounds, 0.1% hits;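 active means inhibition above 80%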;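 further: 0% = DMSO and 100% = nicardipine control wells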
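Test system: ABCG2 IgMXP3 and barcoded ABCB1 CCRF-Adr cell mix; Schedule: cells with compound and JC-1, 10 min at 25 °C, rotating, no wash; Technique: flow cytometry of retained JC-1 fluorescence; Measure: % inhibition of efflux relative to nicardipine and DMSO; Controls: nicardipine high and DMSO low controls.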
Starred values were filed as active, the others as inactive. Many of the other results were omitted from the sample, so hits are more common in it than they were. Unless noted, no stated cut-off is given here; in the data, active means inhibition above about 50%; inactive means the rest.

What do the screens show for `CCOc1ccc(C(Nc2cccnc2)c2cc(Cl)c3cccnc3c2O)cc1` (centres undefined)?
Avidin bead fluor: 10; GSH fluor: 54; ABCB1 inh: -1.0; L major viab: 89.5*; PKD1 kinase inh: -3.2; ABCG2 inh: -2.1

How did CCCOc1ccc(/C=N/Nc2ccccc2[N+](=O)[O-])c(O)c1 do in these assays?
Avidin bead fluor: 2; GSH fluor: 6; ABCB1 inh: 0.2; L major viab: -8.7; PKD1 kinase inh: -5.7; ABCG2 inh: 1.9

How did CC1(C)CC(=O)C2=C(C1)N(c1ccc(F)cc1)C(=O)CC2c1cccnc1 (centres undefined) do in these assays?
Avidin bead fluor: 3; GSH fluor: 18; ABCB1 inh: 0.9; L major viab: -6.6; PKD1 kinase inh: -14.7; ABCG2 inh: 2.6

What do the screens show for `CC(=O)Nc1ccc2nc(NC(=O)COc3ccccc3C)sc2c1`?
Avidin bead fluor: 8; GSH fluor: 25; ABCB1 inh: -0.7; L major viab: 8.9; PKD1 kinase inh: -8.9; ABCG2 inh: -4.0

Results for CCOc1cc(/C=N/NC(=O)c2ccc(CN3CCOCC3)cc2)ccc1OCc1ccccc1 ?
Avidin bead fluor: 13; GSH fluor: 4; ABCB1 inh: 1.4; L major viab: 98.1*; PKD1 kinase inh: 1.4; ABCG2 inh: 24.8

How did COc1ccnc(N=CNOCc2cccc(C(F)(F)F)c2)c1C#N do in these assays?
Avidin bead fluor: 8; GSH fluor: 10; ABCB1 inh: 1.6; L major viab: 1.5; PKD1 kinase inh: -9.8; ABCG2 inh: 16.1

How did COc1cc(NC(=O)c2ccccc2)c(OC)cc1NC(C)=O do in these assays?
Avidin bead fluor: 15; GSH fluor: 40; ABCB1 inh: 0.3; L major viab: 3.3; PKD1 kinase inh: -2.6; ABCG2 inh: 4.2

What do the screens show for `COc1ccc(C(=O)NC(=S)Nc2ccc(N3CCOCC3)c(Cl)c2)cc1[N+](=O)[O-]`?
Avidin bead fluor: 5; GSH fluor: 3; ABCB1 inh: -0.5; L major viab: 100.0*; PKD1 kinase inh: -5.5; ABCG2 inh: -5.5

Results for COc1ccc(Cn2ccnc2)cc1Br ?
Avidin bead fluor: 38; GSH fluor: 12; ABCB1 inh: 1.0; L major viab: 71.5*; PKD1 kinase inh: 10.8; ABCG2 inh: 5.8

How did O=C(Nc1ncc(Cc2ccccc2Cl)s1)C1=NCCN1 do in these assays?
Avidin bead fluor: 15; GSH fluor: 20; ABCB1 inh: -0.2; L major viab: 72.8*; PKD1 kinase inh: 9.9; ABCG2 inh: -0.5

What do the screens show for `CC(C)C[C@H](NC(=O)Nc1ccc(Oc2ccccc2)cc1)C(=O)O`?
Avidin bead fluor: 3; GSH fluor: 25; ABCB1 inh: 0.7; L major viab: -5.3; PKD1 kinase inh: -1.1; ABCG2 inh: 18.2

How did Cc1ccc(Cl)cc1N1CCN(CC(=O)Nc2ccc(CN3CCCCC3)cc2)CC1 do in these assays?
Avidin bead fluor: 6; GSH fluor: 30; ABCB1 inh: 0.5; L major viab: 98.5*; PKD1 kinase inh: 1.5; ABCG2 inh: 0.9

What do the screens show for `OCCNCCOc1ccccc1F`?
Avidin bead fluor: 28; GSH fluor: 17; ABCB1 inh: -0.1; L major viab: -6.4; PKD1 kinase inh: -2.3; ABCG2 inh: -0.9

How did CS(=O)(=O)N1CCN(C2CCN(Cc3ccccc3)CC2)CC1 do in these assays?
Avidin bead fluor: 12; GSH fluor: 12; ABCB1 inh: 0.7; L major viab: 77.3*; PKD1 kinase inh: -1.1; ABCG2 inh: 1.4

Results for CCCCNCc1cc(Cl)c(OCCC)c(OCC)c1 ?
Avidin bead fluor: 9; GSH fluor: 9; ABCB1 inh: 0.5; L major viab: 90.3*; PKD1 kinase inh: 7.0; ABCG2 inh: 2.5

Results for COc1cccc(C(=O)Oc2c(CN3CCOCC3)cc(Cl)c3cccnc23)c1 ?
Avidin bead fluor: 21; GSH fluor: 17; ABCB1 inh: 0.1; L major viab: 100.3*; PKD1 kinase inh: -7.1; ABCG2 inh: -0.7

How did O=C(Nc1nc(-c2cccs2)c(-c2ccccc2)s1)c1ccco1 do in these assays?
Avidin bead fluor: 6; GSH fluor: 71; ABCB1 inh: 0.7; L major viab: 19.6; PKD1 kinase inh: -11.2; ABCG2 inh: 2.4

Results for c1ccc(Cn2ncc3c(Nc4ccccc4)ncnc32)cc1 ?
Avidin bead fluor: 7

What do the screens show for `CN1CC(c2ccccc2)C2(SC(=S)N(Cc3ccco3)C2=O)C12C(=O)Nc1ccccc12` (centres undefined)?
Avidin bead fluor: 14; GSH fluor: 14; ABCB1 inh: 5.7; L major viab: 98.1*; PKD1 kinase inh: -6.4; ABCG2 inh: 0.3
